The source of these data is ChEMBL document CHEMBL3792346, “Thiazolino 2-Pyridone Amide Inhibitors of Chlamydia trachomatis Infectivity” (J Med Chem, 2016).

Each structure is given as a SMILES string.

The test system of data set [1] is Chlamydia trachomatis. Put plainly: Drug uptake in Chlamydia trachomatis serovar LGV-L2 inclusion infected in human HeLa cells at 1 uM after 48 hrs by laser confocal microscopy. The data set is classed as ADME, organism-based. The procedure, abridged:
(§1)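 HeLa on coverslips infected with LGV-L2 at MOI 0.5 in HBSS; after 60 min, fresh medium with fluorescent compound or BODIPY control (1 µM) added, left to 48 hpi; PBS-washed, 4% paraformaldehyde fixed, Triton-permeabilized, BSA-blocked, anti-MOMP/rhodamine stained; confocal imaging, 60× oil, Z-stack projections; ≥2 independent experiments.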

The subject of a further data set is HeLa. Put plainly: Drug uptake in human HeLa cells infected with Chlamydia trachomatis serovar LGV-L2 at 1 uM after 48 hrs by laser confocal microscopy. The data set is classed as ADME, cell-based. The procedure, abridged:
as §1

The test system of data set [2] is Chlamydia trachomatis. The experiment in a line: Antimicrobial activity against Chlamydia trachomatis serovar LGV-L2 infected in human HeLa cells assessed as concentration require to reduce relative inclusion forming units by 95% after 48 hrs. Type of data set: functional. The procedure, abridged:
(§2)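 HeLa cells infected with LGV-L2 at MOI 0.1-0.5; compounds added at 1 hpi, tested at 2.5 µM then 5 or 10 µM or 1, 0.5, 0.25, 0.1 µM; after ~48 h, osmotic lysis, SPG restored, 10-fold dilutions reinfect fresh HeLa; IFUs counted by automated imaging versus DMSO; Reinfect95 = lowest concentration consistently giving 95% IFU reduction; ≥2 experiments in triplicate.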

Data set [3] in a line: Cytotoxicity against human HeLa cells assessed as cell viability at 10 uM after 48 hrs by resazurin assay relative to control. Type of data set: cell-based. As to conditions: read-out: Activity; call rule not given here. The procedure, abridged: (§3)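 Uninfected HeLa seeded in RPMI, next day switched to colorless DMEM with 10% FBS, 2 mM glutamine; compounds added in triplicate, 48 h at 37 °C; resazurin added, 3 h at 37 °C dark; fluorescence ex 535/em 595 nm; cell-free wells with compound check direct resazurin reduction; mean of three experiments in triplicate, SD over nine replicates.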

Data set [4] concerns Chlamydia trachomatis. Put plainly: Antimicrobial activity against Chlamydia trachomatis serovar LGV-L2 infected in human HeLa cells assessed as decrease in relative inclusion forming units measured 44 to 48 hrs post infection by DAPI staining-based assay. The data set is classed as functional, organism-based. The method, boiled down: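 HeLa229 cells infected with serovar LGV-L2 at MOI 0.3; compounds in DMSO added at 1 hpi as 8-step halving dilutions from 2 to 0.0156 µM; after 44-48 h, osmotic lysis with cold water, SPG restored, lysate 10-fold serially diluted onto fresh HeLa; after 44-48 h, methanol-fixed, anti-Chlamydia/FITC stained, IFUs counted by automated scanner relative to DMSO; EC50 by nonlinear regression, ≥3 independent experiments.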

For data set [5], the system named is Chlamydia trachomatis. Put plainly: Antimicrobial activity against Chlamydia trachomatis serovar D infected in human HeLa cells assessed as decrease in relative inclusion forming units measured 44 to 48 hrs post infection by DAPI staining-based assay. Type of data set: functional, organism-based.
A short description of data set [6]: Cytotoxicity against human HeLa cells assessed as cell viability at 25 uM after 48 hrs by resazurin assay relative to control. As to conditions: read-out: Activity. The data set is classed as cell-based. The procedure, abridged: as §3
Background: Resazurin is reduced to fluorescent resorufin, in cell work by metabolically active cells.

For the next data set, the system named is Escherichia coli. The experiment in a line: Effect on growth of Escherichia coli MW100 at 50 uM incubated for 8 hrs measured every hour during incubation. The data set is classed as organism-based. As to conditions: in vivo. The method, boiled down: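 E. coli MW100 overnight LB cultures at 37 °C diluted to OD600 0.05 in LB with DMSO or 50 µM compound; grown 8 h with OD600 read hourly and visual inspection; triplicate.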

Data set [7] can be described thus: Effect on growth of Lactobacillus crispatus CCUG 27076A at 50 uM after 48 hrs. The method, boiled down: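 L. crispatus CCUG 27076A in MRS broth at 37 °C, 5% CO2; overnight culture diluted 1:20 and grown 48 h with 50 µM compound or 1% DMSO.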
The test system of the next data set is Candida albicans. Put plainly: Effect on growth of Candida albicans SC314 at 50 uM measured every 2 hrs by microscopy. Type of data set: organism-based. As to conditions: in vivo. The method, boiled down: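 C. albicans SC314 grown overnight at 30 °C, diluted to OD600 0.05, grown to OD600 0.2, then compound added at 10 and 50 µM and grown to saturation; sampled every 2 h for microscopic yeast:hyphal ratio.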

Data set [8] can be described thus: 1-octanol-potassium phosphate buffer distribution co-efficient, log D of the compound incubated overnight at pH 7.4 by shake-flask method.
A short description of data set [9]: Dissociation constant, pKa of the compound by UV-visible spectrophotometry. The data set is classed as physicochemical. The method, boiled down: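 Spectrophotometric titration: 2–5 µL of 10 mM DMSO stock in phosphate buffer with 20-50% (wt/wt) methanol cosolvent and ISA water; titrated pH 2-12 high to low under argon at 25 ± 1 °C, UV–vis spectra by D-PAS; electrode blank-calibrated pH 1.8-12.0 each run; precipitation monitored at 500 nm.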

Data set [10] relates to Chlamydia trachomatis. The experiment in a line: Drug uptake in Chlamydia trachomatis serovar LGV-L2 inclusion infected in human HeLa cells at 1 uM coadministered with 8-Cyclopropyl-7-(naphthalen 1-ylmethyl)-5-oxo-N-(3-methylphenyl)-2,3-dihydro-5H-[1,3]thiazolo[3,2-a]pyridine-3-carboxamide after 48 hrs by laser confocal microscopy. The data set is classed as ADME, organism-based. The method, boiled down:
(§4)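 Infected HeLa (LGV-L2, MOI 0.5) given 1 µM fluorescent analogue alone or with equimolar competitor, added together directly after infection and kept to end; fixed, anti-MOMP stained, confocal imaged with identical settings; fluorescence per inclusion divided by inclusion area in >40 inclusions; two-tailed t-test; ≥2 independent experiments.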

For data set [11], the system named is Chlamydia trachomatis. The experiment in a line: Antimicrobial activity against Chlamydia trachomatis serovar LGV-L2 infected in human HeLa cells at 2.5 uM after 48 hrs. The data set is classed as functional. The procedure, abridged: as §2
In data set [12] the test system is Chlamydia trachomatis. Put plainly: Drug uptake in Chlamydia trachomatis serovar LGV-L2 inclusion infected in human HeLa cells at 1 uM coadministered with 6-Amino-8-cyclopropyl-7-(naphthalen-1-ylmethyl)-5-oxo-N-phenyl-2,3-dihydro-5H-[1,3]thiazolo[3,2-a]pyridine 3-carboxamide after 48 hrs by laser confocal microscopy. Type of data set: ADME, organism-based. The procedure, abridged:
as §4

Data set [13] in a line: 1-octanol-potassium phosphate buffer partition co-efficient, log P of the compound incubated overnight by shake-flask method. Type of data set: physicochemical. The method, boiled down:
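Miniaturized shake-flask: 1-octanol pre-saturated with 0.1 M potassium phosphate pH 7.4 and buffer pre-saturated with octanol mixed 1:3 and 1:6; compound added from 10 mM DMSO stock; rotated overnight at rt, centrifuged 3500 rpm 30 min; each phase diluted in 60% acetonitrile with warfarin internal standard, quantified by UHPLC-MS/MS against 1-1000 nM external curve; ketoconazole control.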

Data set [14] deals with Chlamydia trachomatis. Put plainly: Antimicrobial activity against Chlamydia trachomatis serovar LGV-L2 infected in human HeLa cells at 10 uM measured 44 hrs post infection relative to control. Type of data set: functional.
Data set [15] has as its system Chlamydia trachomatis. Put plainly: Antimicrobial activity against Chlamydia trachomatis serovar LGV-L2 infected in human HeLa cells measured 44 to 48 hrs post infection by DAPI staining-based assay. Type of data set: functional, organism-based.
Data set [16] concerns Chlamydia trachomatis. The experiment in a line: Antimicrobial activity against Chlamydia trachomatis serovar D infected in human HeLa cells at 10 uM measured 44 hrs post infection relative to control. Type of data set: functional.
Data set [17] relates to Chlamydia trachomatis. The experiment in a line: Antimicrobial activity against Chlamydia trachomatis serovar A infected in human HeLa cells at 10 uM measured 44 hrs post infection relative to control. Type of data set: functional.

Turning to `CC1=CC(C)=[N+]2C1=C(C)c1c(C)cc(C)n1[B-]2(F)F`, the Drug uptake entry in the data set on Chlamydia trachomatis [1] and in the data set on HeLa was “Not Active” throughout.

Consider `Nc1c(Cc2cccc3ccccc23)c(C2CC2)c2n(c1=O)C(C(=O)Nc1ccccc1)CS2` (stereo not given), for which the Activity with Chlamydia trachomatis [2] is 0.25 µM; in the data set on Escherichia coli it was “Non-toxic”; in data set [7], “Non-toxic”; with Candida albicans, “Non-toxic”. Besides, the viability at 48 h, 10 µM in data set [3] was 101%. The values for the EC50 in the data set with Chlamydia trachomatis [4] and with Chlamydia trachomatis [5] were 59 nM and 58 nM, respectively. For the same compound, the viability at 48 h, 25 µM in data set [6] turned out to be 98%. Besides, the logD in data set [8] worked out at 4.3. For the same compound, the pKa in [9] amounted to 2.4.

With `CC1=CC(C)=[N+]2C1=C(CCc1cc(=O)n3c(c1C1CC1)SCC3C(=O)Nc1cccc(C)c1)c1c(C)cc(C)n1[B-]2(F)F` (stereo not given), the Drug uptake entry with Chlamydia trachomatis [1] is “Active”; with Chlamydia trachomatis [10], “Not Active”; with Chlamydia trachomatis [12], “Not Active”. The compound further had an Activity in the data set with Chlamydia trachomatis [11] of more than 95%.

Regarding `O=C(Nc1ccccc1)c1csc2c(C3CC3)c(Cc3cccc4ccccc34)cc(=O)n12`, the Activity with Chlamydia trachomatis [2] stood at 2.5 µM. Further, the viability at 48 h, 10 µM in data set [3] came to 87%. Moreover, the figures for the EC50 in the data set with Chlamydia trachomatis [4] and in the data set on Chlamydia trachomatis [15] were 254 nM and 1250 nM, respectively. In addition, the viability at 48 h, 25 µM in data set [6] turned out to be 73%. For the same compound, in data set [13], the logP worked out at 5. The “fold change (FC)” value in the data set on Chlamydia trachomatis [14], in the data set with Chlamydia trachomatis [16] and with Chlamydia trachomatis [17] was “>=10000” throughout.

As to `Cc1cccc(NC(=O)C2CSc3c(C4CC4)c(Cc4cccc5ccccc45)c(N)c(=O)n32)c1` (stereo not given), the Activity in the data set on Chlamydia trachomatis [2] came out at 1 µM. In data set [3], the viability at 48 h, 10 µM is 98%. In addition, the concentration giving a half-maximal response (EC50) in the data set with Chlamydia trachomatis [4] came out at 147 nM; in the data set on Chlamydia trachomatis [5], 124 nM. Moreover, the viability at 48 h, 25 µM in data set [6] was 97%.

As a reminder, the EC50 is the midpoint of the concentration-response curve. The term logD denotes the decadic logarithm of the distribution of all forms, ionised or not, between an organic phase and buffer at a given pH. Read a low logD as a more hydrophilic compound. For orientation: pKa means the negative logarithm of the acid dissociation constant. As a reminder, the logP is a log measure of how a compound divides between an organic and an aqueous phase. A low value points to a more hydrophilic compound.
